Screens from PubChem BioAssay.
MT1-MMP act inh: inhibitors of human MT1-MMP activation. P50281. HT1080 RFP-PRO-GFP cells, GFP/RFP ratio fluorescence, overnight; percent of plate control window, DMSO zero. GFP/RFP ratio change, % at 20 µM. 360,000 tested, 0.061% active;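 active means GFP/RFP ratio change of at least 30% with cell ATP level not reduced by more than half and red fluorescence within 50% of control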
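Material – HT1080 RFP-PRO-GFP cells · Control set – DMSO wells and RFP-L50D-GFP cells · Incubation – overnight cell settling, then overnight compound exposure, 37 °C, 5% CO2 · Compound dosing – single-point 20 µM compound, 1% DMSO · Read-out – GFP/RFP fluorescence ratio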
Rpn11 inh: Rpn11 (human) deubiquitinase inhibition | 360,000 tested, 0.59% active | O00487 | inhibition, % at 20 µM | AID 588493 | human 26S proteasome, Ub4-pepOG fluorescence polarization; 20S core pre-blocked with epoxomicin;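 active means inhibition at 20 µM, scaled to each plate's controls, above about 33%, limit read from the data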
SKN-1 inh: C. elegans SKN-1 inhibition | C. elegans VP596 Pgst-4::GFP/RFP ratio, acrylamide-induced, 24 h | inhibition, % at 21.8 µM | 360,000 tested, 0.49% active | AID 624304;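 active means interference check ratio from 0.5 to 1.5 plus GFP to RFP signal ratio inhibition reaching or exceeding a fixed threshold, cut at about 30% in these data, passing the limit was not always enough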
DNMT1 inh: DNMT1 (human) enzyme inhibition. P26358. 360,000 tested, 0.83% active. AID 588458. DNMT1 molecular beacon, Hinp1I cleavage, fluorescence. inhibition (reported as % activation of signal), % at 10 µM; in the data active means inhibition above about 50%
CSN inh: blocks human CSN-mediated cullin deneddylation; Q92905; Purified CSN, SCF-Nedd8-OG deneddylation, fluorescence polarization; inhibition, % at 12.5 µM; 360,000 tested, 0.38% active; AID 651999;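 active means pattern-corrected inhibition above about 35%, with an unprinted fluorescence ratio check between 0.5 and 1.5, limit read from the data, passing the limit was not always enough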;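 further: 0% = enzyme with substrate and 100% = substrate without enzyme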
Target sequence (Q92905 whole entry, looked up, one chain of several): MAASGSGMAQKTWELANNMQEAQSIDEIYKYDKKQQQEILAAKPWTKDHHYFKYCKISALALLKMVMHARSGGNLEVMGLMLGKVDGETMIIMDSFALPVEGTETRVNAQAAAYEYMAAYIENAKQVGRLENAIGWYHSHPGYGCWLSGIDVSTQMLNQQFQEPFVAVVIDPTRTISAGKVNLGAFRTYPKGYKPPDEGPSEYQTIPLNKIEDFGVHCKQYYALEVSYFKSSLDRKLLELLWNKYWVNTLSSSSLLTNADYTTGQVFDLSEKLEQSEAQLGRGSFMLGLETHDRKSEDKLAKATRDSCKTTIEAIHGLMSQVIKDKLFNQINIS
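Assay system: Purified human Csn5 enzyme expressed in HEK293T cells | Amount: Enzyme 0.24 nM | Measured by: Fluorescence polarization readout | Medium: Tris/NaCl/DTT buffer, pH 7.5 | Compound dosing: One concentration, 12.5 µM, 0.25% DMSO | Times: 90 min incubation of compound, enzyme and substrate at room temperature | Control set: no-enzyme wells high, enzyme-with-substrate wells low | Read-out: % inhibition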
SUMO1 PPI mod: modulators of human SUMO1-mediated protein-protein interactions | inhibition, % at 20 µM | P63165 | SUMO1 binding to a labelled peptide, TR-FRET, 1 h | 360,000 tested, 0.33% active; in the data active means inhibition above about 37%
Target sequence (P63165 whole entry, looked up): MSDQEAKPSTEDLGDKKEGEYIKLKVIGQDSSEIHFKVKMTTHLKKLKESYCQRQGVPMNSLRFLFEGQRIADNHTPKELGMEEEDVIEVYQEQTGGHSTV
DNMT1 interf DR: beacon fluorescence artifact, dose response counter-screen; molecular beacon fluorescence, spectral interference counter-screen; 200 tested, under 10 active; AID 602382; IC50, µM; shares compounds with DNMT1 inh; call rule not given here
DNMT1 inh conf: DNMT1 inhibition confirmation, single concentration. shares compounds with DNMT1 inh. DNMT1 molecular beacon HinP1I cleavage, fluorescence. inhibition, % at 10 µM. 2,300 tested, 8% active. AID 602385;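 active means average inhibition of at least 30% in the single-concentration confirmation test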
Beacon interf: beacon fluorescence artifact counter-screen. shares compounds with DNMT1 inh. DNMT1 molecular beacon spectral interference counterscreen, fluorescence 485/520. activation (fluorescence interference), % at 10 µM. 2,300 tested, 1% active. AID 602387;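 active means activation of at least 30% at 10 µM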;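 further: DNMT1 catalytic domain with a HinP1I cleavage step and a FAM/dabcyl DNA beacon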
* hit, by the source's call; nt = no result shown. Shown are actives, neighbours in structure and some others; about 2.3% of the full set was active somewhere.

SMILES	MT1-MMP act inh	Rpn11 inh	SKN-1 inh	DNMT1 inh	CSN inh	SUMO1 PPI mod	DNMT1 inh conf	Beacon interf	others
Cc1ccccc1-n1cc(C(=O)c2cc(Cl)ccc2O)cc(C#N)c1=O	-29	15	-2	-1	-7	-8	nt	nt
CCOC(=O)C1CCN(c2nc3ccccc3nc2C(C#N)C(=O)OC(C)C)CC1 (stereo not drawn)	-42	nt	-19	7	45*	-8	nt	nt
Cc1ccc(-c2nnn(CC(=O)N3CCCCC3)n2)o1	0	0	-1	0	-12	-2	nt	nt
CN(C)c1ccc(CC(=O)N2CCCC(c3cc(C(=O)Nc4ccc(C(C)(C)C)cc4)no3)C2)cc1 (stereo not drawn)	17	4	3	-8	2	-1	nt	nt
CCN1C(=O)/C(=C2/C=Cc3ccccc3N2C)OC1=S	-12	nt	19	-3	33	-22	nt	nt
O=c1cc(-c2ccccc2)nc2nc(-c3ccco3)[nH]n12	-6	nt	8	104*	72	54*	-2	4
S=C(Nc1ccc(Cl)cc1)Nc1ccc2c(c1)OCCO2	3	-1	5	72*	7	13	2	3
O=C(Nc1ccc2c(c1)OCO2)c1cc(C2CCCCN2S(=O)(=O)Cc2ccccc2)on1 (stereo not drawn)	2	4	-12	-1	-1	4	nt	nt
O=C(COC(=O)C1CC(=O)N(Cc2ccco2)C1)c1ccc(OC(=O)c2ccco2)cc1 (stereo not drawn)	-4	2	5	76*	25	25	5	3
COc1ccc(/C=N/n2c(C)nc3c([nH]c4ccccc43)c2=O)cc1CN1CCCC(C)(C)C1	0	3	-4	54*	7	-3	4	3
CC(=O)C1=CCC(c2cccc3ccccc23)N(S(=O)(=O)c2ccc(C)cc2)C1 (stereo not drawn)	-2	-2	2	-10	-2	1	nt	nt
N#Cc1ccccc1/C=N/Nc1nc(-c2ccccc2)c2cc(Br)ccc2n1	0	3	5	73*	6	11	-1	-4
CCCCn1nnnc1C1(C)CCC(=O)N1Cc1cccc(F)c1 (stereo not drawn)	3	nt	3	nt	1	-2	nt	nt
O=Cc1ccc2oc3nc4n(c(=O)c3c(=O)c2c1)CCCS4	-1	nt	-6	94*	45*	25	-4	-1
Cc1ccc(-c2csc3ncn(CC#N)c(=O)c23)cc1	0	-2	4	48	4	11	5	6
CCNc1ccc(Br)cc(C(=O)/C=C/c2ccc(Cl)cc2)c1=O	-11	31	8	66*	32	20	4	1
COc1ccc(/C=N/NC(=O)c2nc(Cl)c(Cl)c(N)c2Cl)cc1COc1ccc(F)cc1F	-1	-5	-5	53*	-4	2	9	0
CCOc1ccc(Cl)cc1-c1cc(C(=O)NCc2ccccc2OC)[nH]n1	-13	-8	-12	-13	-1	3	nt	nt
O=C(c1coc(=O)c(Br)c1)N1CCCc2ccccc21	-4	-1	-4	58*	32	9	2	3
CC1=C(C(=O)N2CCOCC2)CC(CC(=O)NCCCN(C)C)C(=O)N1CCCN1CCCC1=O (stereo not drawn)	8	nt	-8	nt	0	0	nt	nt
COc1ccccc1CNc1nc(-c2cc(C)n(C)c2C)cs1	-2	9	-9	76*	-3	-1	nt	nt
C=CCn1c(O)c(N=NC(=O)CNC(=O)/C=C/c2ccco2)c2ccccc21	3	29	-2	93*	10	-6	11	2
COc1ccc(C=C(c2nc3ccccc3s2)c2nc3ccccc3s2)cc1O	-24	18	7	-24	4	-7	nt	nt
O=C1COc2ccc(C(=O)COC(=O)/C=C/c3ccc(Br)o3)cc2N1	-2	nt	7	100*	58	81*	27	-4	DNMT1 interf DR=>99
Cc1oc(C)c2c(=O)ccc3c(c12)OC(N)=C(C#N)C3c1ccccc1Cl (stereo not drawn)	-62	nt	19	2	31	1	nt	nt
SMILES	MT1-MMP act inh	Rpn11 inh	SKN-1 inh	DNMT1 inh	CSN inh	SUMO1 PPI mod	DNMT1 inh conf	Beacon interf	others
O=C(O)c1cccc(S(=O)(=O)Nc2ccc(-c3ccccc3)cc2)c1	1	-3	-4	4	1	6	nt	nt
COc1ccc(CNC(=O)CSc2nnc3c(n2)[nH]c2ccc(C)cc23)cc1	0	0	9	42	5	3	nt	nt
CC(C)N(CC(N)=O)C(=O)c1sc2cc(F)ccc2c1Cl	7	-1	-5	5	-2	1	nt	nt
Cc1ccc(-n2nc3ccc(NC(=O)/C=C/c4ccco4)cc3n2)cc1	-2	5	16	104*	22	6	18	4
Cc1cccc(C)c1-n1nnnc1C(c1ccccc1OC(F)(F)F)N1CCN(C/C=C/c2ccccc2)CC1 (stereo not drawn)	-7	1	11	3	1	8	nt	nt
CC1CC(NC(=O)N(C)C)N(C)C(=O)N1 (stereo not drawn)	2	-2	3	66*	-12	0	4	7
O=[N+]([O-])c1ccc(C=NNC(=S)NN=Cc2ccc([N+](=O)[O-])cc2)cc1	17	8	1	88*	16	92*	1	-12
COc1ccc(-c2cc3c(=O)n(CC(=O)NCc4ccc(C)cc4)ncn3n2)cc1	0	3	-3	34	5	-1	nt	nt
O=c1cc(CN2CCN(c3ccc(F)cc3)CC2)c2cc3c(cc2o1)CCCC3	4	9	0	63*	6	-1	3	1
COc1ccc(OCCNC2CCCC2)cc1	3	-12	-1	-4	-2	-1	nt	nt
COc1cc(OC)cc(C2=Cc3ccc(OC)cc3C(CC(C)=O)N2c2ccc(-c3cccs3)cc2)c1 (stereo not drawn)	8	nt	-1	nt	4	-3	nt	nt
O=C(O)C1CC(c2ccc(F)cc2)=NO1 (stereo not drawn)	7	8	12	86*	28	5	13	4
